Experimental data: PubChem BioAssay
Activity calls are given as the source filed them.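 Rule for the calls, unless noted: active = NADPH fluorescence slope more negative than the mean of all samples by about 3 SD, 99.7% confidence; inactive = the rest.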

Key:
[1] = inhibitors of TNFa-induced NFkB p65 translocation, primary screen, imaging, HUVEC, MLSMR starter and 10KST1 sets (AID 438;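 active = inhibition above 20% together with a positive visual image hit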;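 note: compound added about 3h40 before a 20 min TNFalpha stimulation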;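 for inhibition: signal is the nuclear over cytoplasmic p65 intensity ratio per well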); settings: HUVEC TNFa-induced p65 nuclear translocation; cell count: measured here: nuclei count (cytotoxicity indicator), at 2.08 µM; inhibition: at 2 µM, stronger effect = higher value, 0% TNFa-plus-vehicle, 100% no-TNFa wells
[2] = reduction of polyQ htt aggregates in cells – imaging, exon1htt(103Q)mCFP cells, high-content imaging, primary screen (AID 483;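 active = visual image review flags a hit and inhibition of aggregation exceeds 20%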;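 note: compound exposure lasted 3 days before fixation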;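 for nuclei count: percent of the per-plate median nuclei count of sample wells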); settings: exon1htt(103Q)mCFP cell line, aggregate imaging, at 2 µM; inhibition of aggregation: stronger effect = higher value; nuclei count: measured here: cell count, toxicity
[3] = endothelial E-selectin expression blockers – imaging, HUVEC, immunofluorescence, MLSMR starter and 10KST1 sets, primary screen (AID 487;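 active = visually confirmed hit in the image check and inhibition above 20%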;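 for inhibition: signal is fraction of cell area covered by stained E-selectin grains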;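 for nuclei count: 100% = median nuclei count of all wells on the same plate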); settings: HUVEC TNFalpha-induced E-selectin immunofluorescence imaging, at 2 µM; inhibition: stronger effect = higher value; nuclei count: measured here: cell number, toxicity
[4] = target: Voltage-gated potassium channel subunit beta-2 (Rattus norvegicus) (UniProt P62483); assay: inhibitors of rat Kvbeta2 reductase activity – biochemical, NADPH fluorescence, primary screen (AID 622;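 active = fluorescence slope higher than the sample average by over 3 SD, cut at about -0.22 in these data, passing the limit was not always enough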;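 note: slope of raw intensity against log time taken from 70 to 1610 s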); settings: recombinant KvBeta, 4-cyanobenzaldehyde reduction, at 10 µM, stronger effect = higher value
[5] = target: Voltage-gated potassium channel subunit beta-2 (Rattus norvegicus) (UniProt P62483); assay: enhancers of rat Kvbeta2 NADPH turnover – biochemical, NADPH fluorescence, primary screen (AID 623); settings: Recombinant KvBeta, NADPH fluorescence decrease slope, 10 min; at 10 µM; stronger effect = lower value;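 note: fluorescence intensity change per second fitted from 20 to 320 s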
[6] = target: Muscarinic acetylcholine receptor M4 (Homo sapiens) (UniProt P08173); assay: M4-linked GIRK flux change, two-sided – cell-based, HEK293 M4/GIRK, thallium flux, BTC-AM, M4 allosteric agonist project, primary screen (AID 625;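 active = fluorescence slope after compound addition differing from the mean of all tested samples at 99.7% confidence, mostly higher but some lower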;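 note: thallium influx through GIRK channels coupled to M4 in HEK293 cells with BTC-AM dye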); settings: at 10 µM, actives lie on both sides
In short: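 Material: HEK293 cells with M4 receptor and GIRK channels; Times: cells overnight at 37 °C, BTC-AM loading 1 h, reads 2 min total; Technique: kinetic BTC-AM fluorescence sampled at 1 Hz, 10 s pre-addition baseline; Read-out basis: slope over 15–24 s of trace normalized to starting intensity; Controls: carbachol positive, DMSO negative.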

[7] = blockers of RIG-like receptor reporter activation – cell-based, Sendai virus stimulus, luciferase, 10K MLSCN set, TLR/RLR signaling modifier project, primary screen (AID 602276;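 active = inhibition at or above 50% at 10 µM; inactive = inhibition below 50%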;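 note: firefly luciferase from ISG56 promoter only with Renilla not read in this screen; 0% = Sendai virus plus DMSO and 100% = medium plus DMSO without virus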); settings: HEK293 RL24 IRF3 luciferase reporter, at 10 µM, stronger effect = higher value
[8] = TLR3 IRF3 reporter activation blockers – cell-based, poly I:C stimulus, luciferase, 10K MLSCN set, primary screen (AID 602277;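 active = inhibition of the reporter signal at or above 50%; inactive = inhibition below 50%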); settings: HEK293-TLR3 RL24 IRF3 luciferase reporter, at 10 µM, stronger effect = higher value
[9] = target: Alpha-2C adrenergic receptor (Homo sapiens) (UniProt P18825); assay: compounds altering alpha2C-coupled GIRK flux – cell-based, HEK293 alpha2C/GIRK1/2, thallium flux, primary screen (AID 624;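 active = fluorescence slope after compound addition differing from the mean of all screened samples at 99.7% confidence, in either direction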); settings: thallium flux BTC fluorescence, at 10 µM, actives lie on both sides
[10] = inhibitors of larval lipid processing in zebrafish, primary screen, whole organism, PED6 fluorescence, gall bladder and intestine (AID 686;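 active = a full or partial loss of lipid-probe fluorescence in the fish gall bladder, intestine or both, judged by eye; inactive = no fluorescence loss, or compound toxic to the fish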;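 note: larvae 5 to 7 days old with five fish per well; signal comes from phospholipase A2 cleavage of quenched PED6 carried via bile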); settings: Zebrafish larvae PED6 lipid processing, fluorescence scoring; screened at 20 µM (by protocol)
In short: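 Incubation: overnight exposure of larvae to compound plus PED6 / Test system: live zebrafish larvae aged 5-7 days, whole organism / Amount: 5 larvae per well / Read-out basis: visual per-well fluorescence inhibition score / Signal: visual fluorescence microscopy scoring of gall bladder, gut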

Chain of Muscarinic acetylcholine receptor M4 (Homo sapiens) (P08173 whole entry, looked up): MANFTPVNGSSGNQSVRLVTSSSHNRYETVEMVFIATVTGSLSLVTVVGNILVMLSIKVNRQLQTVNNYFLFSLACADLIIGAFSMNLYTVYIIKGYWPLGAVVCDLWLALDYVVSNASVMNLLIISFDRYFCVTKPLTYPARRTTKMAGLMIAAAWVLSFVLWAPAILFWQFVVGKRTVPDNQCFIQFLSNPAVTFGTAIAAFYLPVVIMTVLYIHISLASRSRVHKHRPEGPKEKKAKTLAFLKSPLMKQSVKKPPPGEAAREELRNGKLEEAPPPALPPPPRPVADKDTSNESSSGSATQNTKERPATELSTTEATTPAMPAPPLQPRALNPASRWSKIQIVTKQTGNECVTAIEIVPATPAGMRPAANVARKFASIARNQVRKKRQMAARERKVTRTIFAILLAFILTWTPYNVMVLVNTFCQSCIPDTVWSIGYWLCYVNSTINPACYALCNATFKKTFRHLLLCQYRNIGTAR
Chain of Voltage-gated potassium channel subunit beta-2 (Rattus norvegicus) (P62483 whole entry, looked up): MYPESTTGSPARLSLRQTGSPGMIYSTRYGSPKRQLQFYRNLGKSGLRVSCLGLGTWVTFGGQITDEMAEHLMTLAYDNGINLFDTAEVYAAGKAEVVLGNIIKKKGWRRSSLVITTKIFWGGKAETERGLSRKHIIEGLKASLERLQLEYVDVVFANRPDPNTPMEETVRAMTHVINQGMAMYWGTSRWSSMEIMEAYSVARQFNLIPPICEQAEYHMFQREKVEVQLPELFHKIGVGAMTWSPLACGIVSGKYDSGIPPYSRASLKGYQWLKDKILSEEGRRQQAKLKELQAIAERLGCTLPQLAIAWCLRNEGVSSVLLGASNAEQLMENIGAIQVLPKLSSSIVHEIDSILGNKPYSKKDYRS
Chain of Alpha-2C adrenergic receptor (Homo sapiens) (P18825 whole entry, looked up): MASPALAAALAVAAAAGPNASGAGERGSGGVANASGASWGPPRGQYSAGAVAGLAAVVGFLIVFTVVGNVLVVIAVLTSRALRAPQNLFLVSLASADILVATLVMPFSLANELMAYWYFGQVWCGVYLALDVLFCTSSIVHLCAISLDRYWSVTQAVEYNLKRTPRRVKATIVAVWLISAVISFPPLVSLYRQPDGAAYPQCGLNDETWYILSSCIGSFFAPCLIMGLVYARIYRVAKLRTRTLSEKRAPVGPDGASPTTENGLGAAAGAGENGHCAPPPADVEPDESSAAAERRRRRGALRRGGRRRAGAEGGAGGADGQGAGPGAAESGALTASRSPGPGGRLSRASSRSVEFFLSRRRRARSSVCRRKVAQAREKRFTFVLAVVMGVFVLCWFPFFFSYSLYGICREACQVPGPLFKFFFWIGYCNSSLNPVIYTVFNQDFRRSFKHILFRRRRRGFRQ

## COCCNC(=O)c1cc2c(-c3ccccc3F)nn(C)c2s1
[1]
  cell count: 401
  inhibition: -5.4% (inactive)
[2]
  inhibition of aggregation: -28.5% (inactive)
  nuclei count: 96.8%
[3]
  inhibition: -12.9% (inactive)
  nuclei count: 120%
[4]
  fluorescence slope: -0.523 (inactive)
[5]
  NADPH fluorescence slope: -3.7e-06 (inactive)
[6]
  fluorescence slope: 0.00439 (inactive)
[7]
  inhibition: 12.1% (inactive)
[8]
  inhibition: -0.79% (inactive)

## COc1ccc(-c2ccc(CCC(=O)O)n2NC(=O)c2cccs2)cc1
[1]
  cell count: 645
  inhibition: -3.5% (inactive)
[2]
  inhibition of aggregation: -1.9% (inactive)
  nuclei count: 108%
[3]
  inhibition: -35.1% (inactive)
  nuclei count: 131%
[4]
  fluorescence slope: -0.464 (inactive)
[5]
  NADPH fluorescence slope: -3.6e-05 (inactive)
[6]
  fluorescence slope: 0.00607 (inactive)
[7]
  inhibition: 2.14% (inactive)
[8]
  inhibition: 42.4% (inactive)

## CC(C)CN(CC(C)C)c1nc(N)c(C#N)c(CC#N)c1C#N
[1]
  cell count: 326
  inhibition: -7% (inactive)
[2]
  inhibition of aggregation: 9% (inactive)
  nuclei count: 102%
[3]
  inhibition: -60.7% (inactive)
  nuclei count: 120%
[4]
  fluorescence slope: -0.318 (inactive)
[5]
  NADPH fluorescence slope: -5e-05 (inactive)
[9]
  slope: 0.00502 (inactive)
[10]
  outcome: inactive
[8]
  inhibition: 62.5% (active)

## c1ccc2nc(-c3nc4ccccc4[nH]3)ccc2c1
[1]
  cell count: 574
  inhibition: 9.8% (inactive)
[2]
  inhibition of aggregation: -19.5% (inactive)
  nuclei count: 85.8%
[3]
  inhibition: -6.9% (inactive)
  nuclei count: 101%
[4]
  fluorescence slope: -0.551 (inactive)
[5]
  NADPH fluorescence slope: -2.7e-05 (inactive)
[6]
  fluorescence slope: 0.00356 (inactive)
[7]
  inhibition: 11.5% (inactive)
[8]
  inhibition: -35.5% (inactive)

## Cc1csc(OCc2ccc(C#N)cc2)n1
[1]
  cell count: 636
  inhibition: -4.4% (inactive)
[2]
  inhibition of aggregation: -1.8% (inactive)
  nuclei count: 97.8%
[3]
  inhibition: -4.8% (inactive)
  nuclei count: 114%
[4]
  fluorescence slope: -0.6 (inactive)
[5]
  NADPH fluorescence slope: -3.4e-05 (inactive)
[6]
  fluorescence slope: 0.0082 (inactive)
[7]
  inhibition: 7.71% (inactive)
[8]
  inhibition: 5.79% (inactive)

## Cc1ccc(Cn2nnc3c(=O)[nH]c(C4CCN(S(=O)(=O)c5ccc(F)cc5)CC4)nc32)cc1
[1]
  cell count: 436
  inhibition: 9.4% (inactive)
[2]
  inhibition of aggregation: 11.5% (inactive)
  nuclei count: 107%
[3]
  nuclei count: 153%
[4]
  fluorescence slope: -0.584 (inactive)
[5]
  NADPH fluorescence slope: 1.2e-05 (inactive)
[6]
  fluorescence slope: 0.00687 (inactive)
[7]
  inhibition: 0.788% (inactive)
[8]
  inhibition: -11.3% (inactive)

## CC(=O)Nc1ccc(S(=O)(=O)N2CCN(C(C)CCc3ccccc3)CC2)cc1 (stereo unspecified)
[1]
  cell count: 440
  inhibition: 0% (inactive)
[2]
  inhibition of aggregation: 2.6% (inactive)
  nuclei count: 69.7%
[3]
  inhibition: 1.2% (inactive)
  nuclei count: 96.1%
[4]
  fluorescence slope: -0.538 (inactive)
[5]
  NADPH fluorescence slope: -6.4e-05 (inactive)
[6]
  fluorescence slope: 0.00422 (inactive)
[7]
  inhibition: 7.51% (inactive)
[8]
  inhibition: 20.1% (inactive)

## COc1cccc(S(=O)(=O)Nc2cccnc2)c1
[1]
  cell count: 625
  inhibition: -15.2% (inactive)
[2]
  inhibition of aggregation: -31.5% (inactive)
  nuclei count: 119%
[3]
  inhibition: -20.1% (inactive)
  nuclei count: 96.4%
[4]
  fluorescence slope: -0.552 (inactive)
[5]
  NADPH fluorescence slope: 3.5e-05 (inactive)
[6]
  fluorescence slope: 0.00542 (inactive)
[7]
  inhibition: 5.36% (inactive)
[8]
  inhibition: -3.49% (inactive)

## Cn1c(=O)n(C)c2cc(NC(=O)C(F)(F)F)ccc21
[1]
  cell count: 231
  inhibition: -14.4% (inactive)
[2]
  inhibition of aggregation: 34.3% (active)
  nuclei count: 96.5%
[3]
  inhibition: -10.9% (inactive)
  nuclei count: 103%
[4]
  fluorescence slope: -0.449 (inactive)
[5]
  NADPH fluorescence slope: -3.6e-06 (inactive)
[6]
  fluorescence slope: 0.00534 (inactive)
[7]
  inhibition: 5.97% (inactive)
[8]
  inhibition: 17.7% (inactive)

## CCS(=O)(=O)Nc1ccc(C(=O)CC2(O)C(=O)Nc3ccccc32)cc1 (stereo unspecified)
[1]
  cell count: 602
  inhibition: -11.9% (inactive)
[2]
  inhibition of aggregation: -19.6% (inactive)
  nuclei count: 110%
[3]
  inhibition: 11.8% (inactive)
  nuclei count: 107%
[4]
  fluorescence slope: -0.521 (inactive)
[5]
  NADPH fluorescence slope: 0.000137 (inactive)
[6]
  fluorescence slope: 0.00663 (inactive)
[7]
  inhibition: 14.3% (inactive)
[8]
  inhibition: 18.7% (inactive)

## COCCCNCC(=O)Nc1ccc(OC(F)(F)F)cc1
[1]
  cell count: 363
  inhibition: 14.4% (inactive)
[2]
  inhibition of aggregation: -4.3% (inactive)
  nuclei count: 89.5%
[3]
  nuclei count: 119%
[4]
  fluorescence slope: -0.403 (inactive)
[5]
  NADPH fluorescence slope: -4.5e-05 (inactive)
[9]
  slope: 0.00627 (inactive)
[10]
  outcome: inactive
[7]
  inhibition: -4.19% (inactive)
[8]
  inhibition: -0.468% (inactive)

## Nc1c(C(=O)NCCc2ccccc2)nnn1Cc1ccccc1
[1]
  cell count: 564
  inhibition: 4.8% (inactive)
[2]
  inhibition of aggregation: 24.6% (inactive)
  nuclei count: 69.8%
[3]
  inhibition: -6.5% (inactive)
  nuclei count: 98.3%
[4]
  fluorescence slope: -0.571 (inactive)
[5]
  NADPH fluorescence slope: -4.3e-05 (inactive)
[6]
  fluorescence slope: 0.00544 (inactive)
[7]
  inhibition: -11.8% (inactive)
[8]
  inhibition: -13.7% (inactive)

## COc1cccc(C(=O)Nc2ccc(NC(=O)C(C)(C)C)cn2)c1
[1]
  cell count: 444
  inhibition: 9.8% (inactive)
[2]
  inhibition of aggregation: -12.7% (inactive)
  nuclei count: 120%
[3]
  nuclei count: 135%
[4]
  fluorescence slope: -0.571 (inactive)
[5]
  NADPH fluorescence slope: -9.6e-06 (inactive)
[6]
  fluorescence slope: 0.00623 (inactive)
[7]
  inhibition: 36% (inactive)
[8]
  inhibition: 21.1% (inactive)
